We go through 1 compound from ChEMBL document CHEMBL3612059, “Synthesis of 1,2-benzisoxazole tethered 1,2,3-triazoles that exhibit anticancer activity in acute myeloid leukemia cell lines by inhibiting histone deacetylases, and inducing p21 and tubulin acetylation” (Bioorg Med Chem, 2015).

The test system of data set [1] is MOLM-14. The data set is described as follows: Cytotoxicity against human MOLM14 cells assessed as cell viability at 0.25 to 5 uM by MTT assay. The format is functional, cell-based. The gist of the method:
(§1)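 AML cells kept in RPMI with 10 % FBS and 1 % penicillin-streptomycin at 37 °C, 5 % CO₂, mycoplasma-screened. Seeded at 8,000 cells/well across a range of concentrations and read at several times up to 96 h. MTT added to 0.5 mg/ml final for 3 h at 37 °C, formazan dissolved in SDS-HCl, absorbance read at 570 nm. IC50 taken from the dose-response curves.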
In general terms: Formazan colour is commonly taken as a measure of viable cells.

The subject of data set [2] is MOLM-14. The data set is described as follows: Upregulation of p21 protein expression in human MOLM14 cells by Western blot analysis. The format is functional, cell-based. For orientation: Immunoblotting shows a protein as a band on a membrane.
The nature of data set [3]: Cytotoxicity against C57BL/6 mouse bone marrow cells assessed as cell viability at 5 to 10 uM measured up to 72 hrs by MTT assay. The format is cell-based. The gist of the method: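 Total bone marrow from C57BL/6 mice cultured in IMDM with 20 % FBS, 10 ng/ml mouse IL-3, 10 ng/ml IL-6 and 50 ng/ml SCF. Exposed to 5 or 10 μM for up to 72 h. MTT added to 0.5 mg/ml for 3 h at 37 °C, formazan dissolved in SDS-HCl, A570 read. Three independent experiments, quadruplicate wells, mean ± SD.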

Data set [4] is described as follows: Inhibition of cyclin D protein expression in human MOLM13 cells by Western blot analysis. The format is functional, cell-based. The following applies: MOLM-13.
In data set [5] the test system is MV4-11. The data set is described as follows: Induction of apoptosis in human MV4-11 cells assessed as late apoptotic cells at 5 uM after 72 hrs by Annexin V-FITC/propidium iodide staining-based flow cytometric analysis (reference value: 2%). The format is functional. The gist of the method:
(§2)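 100,000 cells per well treated with 2.5, 5.0 or 10 μM for 72 h. Washed in ice-cold Ca/Mg-free PBS, resuspended in 100 μl binding buffer, stained with 5 μl PI plus 3 μl annexin V-FITC for 15 min in the dark, then read immediately by flow cytometry. Quadrants scored as live, early apoptotic, late apoptotic and necrotic.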
In general terms: Flow cytometry measures light scatter and fluorescence of single cells or particles in a stream.

Data set [6] deals with MOLM-13 (Homo sapiens). The data set is described as follows: Cytotoxicity against human MOLM13 cells assessed as cell viability measured at 96 hrs by MTT assay. The settings on record: MOLM-13, 96 h.
In data set [7] the test system is MOLM-14. The data set is described as follows: Cell cycle arrest in human MOLM14 cells assessed as decrease in cells level at G1 phase after 72 hrs by propidium iodide staining-based flow cytometric analysis. The format is functional. The gist of the method: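 Cells in RPMI with 10 % FBS at 37 °C, 5 % CO₂; treated up to 72 h, washed in cold PBS, fixed in -20 °C-precooled 70 % ethanol at 4 °C. Stained with 50 µg/ml PI, 1 % Triton X-100 and 20 µg/ml RNase A in PBS, 30 min, 37 °C, dark. Cell-cycle phases read by flow cytometry; three independent experiments, mean ± SD.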

The subject of data set [8] is MOLM-13 (Homo sapiens). The data set is described as follows: Cell cycle arrest in human MOLM13 cells assessed as accumulation at sub-G1 phase after 72 hrs by propidium iodide staining-based flow cytometric analysis.
Data set [9] deals with MV4-11. The data set is described as follows: Induction of apoptosis in human MV4-11 cells assessed as late apoptotic cells at 2.5 uM after 72 hrs by Annexin V-FITC/propidium iodide staining-based flow cytometric analysis (reference value: 2%). The format is functional. The gist of the method:
as §2

Data set [10] relates to MV4-11. The data set is described as follows: Cytotoxicity against human MV4-11 cells assessed as cell viability measured at 96 hrs by MTT assay. The format is functional, cell-based. The settings on record: MV4-11, 96 h. The gist of the method: as §1
Data set [11] relates to MOLM-14. The data set is described as follows: Induction of apoptosis in human MOLM14 cells assessed as late apoptotic cells at 2.5 uM after 72 hrs by Annexin V-FITC/propidium iodide staining-based flow cytometric analysis (reference value: 2%). The format is functional. The gist of the method: as §2
Data set [12] deals with T1, Protein deacetylase HDAC6 (Homo sapiens) (UniProt Q9UBN7).
T1 sequence (whole entry): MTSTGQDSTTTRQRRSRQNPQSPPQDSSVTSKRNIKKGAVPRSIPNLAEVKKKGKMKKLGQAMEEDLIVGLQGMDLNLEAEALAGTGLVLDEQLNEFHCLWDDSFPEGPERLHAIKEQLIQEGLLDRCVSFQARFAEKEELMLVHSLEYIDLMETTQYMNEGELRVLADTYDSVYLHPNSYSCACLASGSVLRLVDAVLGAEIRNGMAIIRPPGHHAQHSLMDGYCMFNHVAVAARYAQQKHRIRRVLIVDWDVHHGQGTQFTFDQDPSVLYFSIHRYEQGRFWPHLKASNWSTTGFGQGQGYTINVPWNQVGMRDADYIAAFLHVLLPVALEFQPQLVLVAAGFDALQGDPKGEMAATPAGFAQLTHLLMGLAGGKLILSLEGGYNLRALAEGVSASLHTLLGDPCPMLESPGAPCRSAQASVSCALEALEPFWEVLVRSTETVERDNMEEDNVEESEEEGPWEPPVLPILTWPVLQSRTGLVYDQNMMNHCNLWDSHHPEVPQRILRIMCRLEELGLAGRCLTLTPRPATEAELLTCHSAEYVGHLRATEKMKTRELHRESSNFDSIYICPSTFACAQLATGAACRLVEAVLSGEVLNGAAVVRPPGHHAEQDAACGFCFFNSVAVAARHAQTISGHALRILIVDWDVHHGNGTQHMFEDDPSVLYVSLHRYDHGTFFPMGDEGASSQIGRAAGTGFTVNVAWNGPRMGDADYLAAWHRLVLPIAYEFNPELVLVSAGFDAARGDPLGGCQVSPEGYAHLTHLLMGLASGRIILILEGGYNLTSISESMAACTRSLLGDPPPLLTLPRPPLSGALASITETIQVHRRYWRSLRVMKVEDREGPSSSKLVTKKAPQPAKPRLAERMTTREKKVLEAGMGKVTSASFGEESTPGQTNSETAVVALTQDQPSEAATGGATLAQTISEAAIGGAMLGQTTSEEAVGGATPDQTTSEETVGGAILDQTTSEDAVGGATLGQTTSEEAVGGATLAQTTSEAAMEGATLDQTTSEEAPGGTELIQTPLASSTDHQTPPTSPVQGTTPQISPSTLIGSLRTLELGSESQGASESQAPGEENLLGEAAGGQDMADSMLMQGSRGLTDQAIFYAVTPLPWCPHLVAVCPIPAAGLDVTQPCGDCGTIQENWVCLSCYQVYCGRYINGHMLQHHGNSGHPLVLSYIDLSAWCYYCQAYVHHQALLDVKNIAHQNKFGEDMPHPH
The data set is described as follows: Inhibition of HDAC6 in human MOLM14 cells assessed as increase in acetylation of tubulin at lysine 40 by Western blot analysis. The format is cell-based. The following applies: MOLM-14.

In data set [13] the test system is MOLM-13 (Homo sapiens). The data set is described as follows: Cell cycle arrest in human MOLM13 cells assessed as decrease in cells level at G1 phase after 72 hrs by propidium iodide staining-based flow cytometric analysis.

SMILES strings stand for the structures. Active and inactive are the calls of the source. The calls are words filed in the database; no cut-off is given here.

A word on the IC50: it is the concentration needed to halve the response being measured. For the compound `c1ccc(Oc2ccc(-c3cn(-c4noc5ccccc45)nn3)cc2)cc1`, the Activity result in data set [1] was “Dose-dependent effect”; in data set [3] it was “Non-toxic”; in data set [5] it was 20%; in data set [9], 15%; in [11], 26%. The result in data set [2], in data set [7], in data set [8] and in data set [13] was Active. Moreover, the inhibition entry in data set [4] was “Dose-dependent effect”. Further, the IC50 in data set [6] worked out at 1000 nM; in data set [10], 2500 nM. In data set [12], the inhibition result was “Active”.
